In the library only some 3.5% were active in any assay of this set; here they are far more common.
rCAG RNA binder: molecules binding r(CAG) RNA repeats | 1.3% of 370,000 active | r(CAG) RNA repeat, TO-PRO-1 dye displacement fluorescence | AID 651821 | inhibition, % at 3 µM;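 active means inhibition above the plate cutoff, the mean of all test compounds on that plate plus 3 SD, cut at about 35% in these data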;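 further: 0% = DMSO alone and 100% = 100 µM mitoxantrone as full dye displacement; higher means more dye released from RNA so lower well fluorescence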
SIAE primary: human SIAE inhibition, primary screen. Q9HAT2. SIAE FP-Rh probe binding, fluorescence polarization. inhibition, % at 9.66 µM. 0.69% of 370,000 active. AID 1053197;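 active means inhibition above a cutoff: mean of compounds within the control limits plus 3 SD of those, cut at about 17% in these data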;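 further: 0% = plate median of compound wells and 100% = probe without SIAE protein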
Target sequence (Q9HAT2 whole entry, looked up): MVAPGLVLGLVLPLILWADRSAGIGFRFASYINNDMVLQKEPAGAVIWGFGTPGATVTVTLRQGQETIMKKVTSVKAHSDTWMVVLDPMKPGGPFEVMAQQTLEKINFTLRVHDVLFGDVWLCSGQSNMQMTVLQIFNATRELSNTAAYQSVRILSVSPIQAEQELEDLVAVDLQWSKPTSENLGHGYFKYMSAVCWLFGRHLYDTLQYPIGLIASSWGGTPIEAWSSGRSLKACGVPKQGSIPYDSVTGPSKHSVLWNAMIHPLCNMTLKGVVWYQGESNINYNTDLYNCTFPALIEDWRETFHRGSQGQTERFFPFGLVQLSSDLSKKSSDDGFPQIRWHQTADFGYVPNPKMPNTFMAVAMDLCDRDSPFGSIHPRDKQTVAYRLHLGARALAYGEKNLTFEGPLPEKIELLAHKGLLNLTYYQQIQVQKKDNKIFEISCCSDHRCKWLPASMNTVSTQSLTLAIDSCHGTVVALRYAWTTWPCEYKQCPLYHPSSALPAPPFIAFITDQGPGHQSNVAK
PRMT1 inh: inhibitors of human PRMT1 | Q99873 | recombinant PRMT1, activity-based probe fluorescence polarization | inhibition, % at 2.79 µM | 1.3% of 370,000 active | AID 652257;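 active means inhibition above about 21% made by adding two undisclosed values, limit read from the data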
TCR CD3 inh: blocks the human TCR-CD3 interaction; inhibition, % at 9.4 µM; 0.37% of 360,000 active; TAMRA-labeled TCR probe fluorescence, biochemical; in the data active means inhibition above about 19%;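 further: recombinant mutant TCR 2C K166C tagged with TAMRA read by polarization; 0% = receptor in buffer alone and 100% = receptor with positive control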
mABHD4 FP: inhibits mouse alpha/beta hydrolase domain 4; Q8VD66; purified mABHD4, FP-Rh probe fluorescence polarization; inhibition, % at 8.92 µM; 0.54% of 370,000 active;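 active means inhibition exceeding the mean over every tested compound plus 3 SD, cut at about 30% in these data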;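 further: 0% = plate median of compound wells and 100% = S159A mutant with DMSO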
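Test system: mouse ABHD4 enzyme, wild type. Reagent: FP-Rh fluorescent activity-based probe, added after compound pre-incubation. Timing: pre-incubation 45 min, probe exposure 60 min, at 25 °C. Technique: FP readout, ex 525 nm / em 598 nm. Benchmarks: high control S159A mutant with DMSO, low control median of compound wells.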
HTRA1 inhibitor: HTRA1 (human) protease inhibition; Q92743; recombinant HTRA1, FP-rhodamine activity-based probe, fluorescence polarization; inhibition, % at 5.96 µM; 0.5% of 340,000 active; in the data active means inhibition above about 36%;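 further: 0% = enzyme with DMSO and 100% = wells lacking enzyme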
rCAG bind conf: r(CAG) RNA repeat binding, confirmation; shares compounds with rCAG RNA binder; TO-PRO-1 dye displacement fluorescence; inhibition, % at 3 µM; 70% of 4,300 active; AID 652065;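 active means inhibition above a per-plate cutoff, the mean inhibition of sample wells plus 3 SD, cut at about 35% in these data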;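 further: loss of TO-PRO-1 fluorescence as compound displaces dye from 1x1 AA loop RNA; 0% = DMSO only wells and 100% = 100 µM mitoxantrone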
dCAG dye counter: disrupts DNA CAG TO-PRO-1 complex, flagging rCAG hits. shares compounds with rCAG RNA binder. d(CAG) DNA oligo TO-PRO-1 dye displacement, fluorescence. inhibition, % at 3 µM. 94% of 4,300 active. AID 652068;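 active means inhibition above its plate's cutoff, the mean test-well inhibition plus 3 SD, cut at about 4.8% in these data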;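 further: 0% = DNA dye mix with DMSO and 100% = 100 µM mitoxantrone; hits displace the dye from DNA and so lower well fluorescence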
DNA CAG DR: counter-screen for rCAG binders: inhibitors of DNA CAG TO-PRO-1 complex; DNA CAG/GTC duplex TO-PRO-1 dye displacement fluorescence; AID 686960; IC50, µM; shares compounds with rCAG RNA binder; 20% of 250 active; in the data active means IC50 below about 10 µM
An asterisk follows results filed as active; i = inactive; nt = not tested or not shown.

SMILES | rCAG RNA binder | SIAE primary | PRMT1 inh | TCR CD3 inh | mABHD4 FP | HTRA1 inhibitor | rCAG bind conf | dCAG dye counter | others
COC(=O)CSc1nc2nc(-c3cccs3)cc(C(F)(F)F)c2c(=O)[nH]1 | 1 | -2 | 2 | 6 | 2 | 6 | nt | nt
CCOc1ccc(N2C(=O)CC(Sc3nc(-c4cccs4)cc(C(F)(F)F)c3C#N)C2=O)cc1 (stereo unspecified) | 54* | 0 | 9 | -1 | -6 | -16 | 19 | 13*
O=C(Nc1cc(S(=O)(=O)N2CCCCC2)ccc1O)c1ccccc1NS(=O)(=O)c1ccc(F)cc1 | 85* | -21 | -3 | 6 | 1 | -31 | 87* | 57*
C/C(C=NNC(=O)CSc1nnc(-c2ccc(Cl)cc2)n1-c1ccccc1)=C\c1ccccc1 | 9 | -5 | -5 | nt | -5 | nt | nt | nt
Cc1ccccc1N1CCN(S(=O)(=O)c2nnc(NC(=O)c3ccco3)s2)CC1 | 43* | -17 | -8 | 0 | -5 | -16 | 72* | 26* | DNA CAG DR=i
Cc1cc(Nc2ccccc2)nc(NCc2ccccc2)n1 | 4 | -5 | 0 | -4 | 21 | -11 | nt | nt
CCOC(=O)C(C)Sc1nc2c(c(-c3cccs3)c1C#N)CCC2 (stereo unspecified) | 4 | -5 | 1 | 5 | -1 | -39 | nt | nt
CCN(CC)c1ccc(/C=C2/C(=O)c3ccc(C(=O)O)cc3C2=O)cc1 | 55* | -104 | 4 | -27 | -48 | 0 | 82* | 48*
COc1ccc([C@@H]2CC=C(C(=O)O)[C@H](c3ccccc3F)N2S(=O)(=O)c2ccc(C)cc2)cc1OC | 32 | 7 | -1 | 7 | 18 | -1 | nt | nt
Cc1cc(C(=O)O[C@H]2CCC[C@]3(C(=O)N(Cc4ccccc4)c4ccccc43)[C@H]2NC(=O)CCc2ccccc2)no1 | 1 | 7 | -3 | nt | -1 | nt | nt | nt
COc1ccccc1NC(=O)c1sc2nc(N3CCOCC3)c3c(c2c1N)CCCC3 | 7 | -2 | 9 | -2 | 4 | -16 | nt | nt
Cc1ccc(S(=O)(=O)N(CCc2ccccc2)CC(=O)N2CCOCC2)cc1 | 2 | -2 | 3 | nt | 3 | nt | nt | nt
CC(C)(C)c1ccc(N/N=C(\C#N)S(=O)(=O)C(C)(C)C)cc1 | 36* | 3 | 0 | 4 | 1 | 0 | 50* | 19*
Cc1cc(NS(=O)(=O)c2ccc(NC(=O)c3ccccc3F)cc2)no1 | 5 | -2 | -4 | -2 | -4 | 6 | nt | nt
O=C(Nc1ccccc1C(=O)O)c1cccc(C(=O)Nc2ccccc2C(=O)O)c1 | 50* | -48 | 1 | -2 | -11 | -17 | 42* | 9.1*
CCOC(=O)c1sc(N2C(=O)C(O)=C(C(=O)c3ccco3)C2c2ccco2)nc1C (stereo unspecified) | 31 | 6 | 9 | 3 | 18 | -3 | nt | nt
CC(C)CNS(=O)(=O)/C=C/c1ccc(F)cc1CNC(=O)OC(C)(C)C | -2 | 10 | -4 | nt | 0 | nt | nt | nt
COc1ccc(NC2CC(=O)N(c3ccc(C(=O)O)cc3)C2=O)cc1 (stereo unspecified) | 3 | 0 | -1 | 1 | -1 | 3 | nt | nt
COCCCNC(=O)C[C@H]1C[C@@]2(C(=O)OC)C(=C[C@H](C3CCCC3)O[C@@H]2C)N(CCC2=CCCCC2)C1=O | 3 | 7 | 3 | nt | 5 | nt | nt | nt
N#Cc1c(SC(C(=O)O)c2ccccc2)nc2c(c1-c1cccs1)CCCC2 (stereo unspecified) | 67* | -7 | 3 | -4 | 4 | -27 | 74* | 28* | DNA CAG DR=i
COc1ccccc1CNC(=O)NCCCN1CCN(c2ccc(F)cc2)CC1 | 2 | 3 | 1 | nt | 3 | nt | nt | nt
COc1cc([N+](=O)[O-])cc(/C=N/NC(=O)C(O)(c2ccccc2)c2ccccc2)c1O | 38* | 9 | 1 | -11 | 9 | 16 | 34 | 13*
CCCCCC[C@H](CN(CCCC)S(C)(=O)=O)c1ccccc1 | 0 | 6 | -1 | nt | -1 | nt | nt | nt
CCc1nnc(NS(=O)(=O)c2ccc(NC(=O)/C=C/c3ccc(F)cc3)cc2)s1 | 73* | -19 | 0 | 7 | -40 | -37 | 50* | 20*
COc1ccc(-n2c(O)c(/C=N/NS(=O)(=O)c3ccc(C)c([N+](=O)[O-])c3)c3ccccc3c2=O)cc1OC | 37* | -14 | 16 | -71 | 11 | -24 | 57* | 25*
SMILES | rCAG RNA binder | SIAE primary | PRMT1 inh | TCR CD3 inh | mABHD4 FP | HTRA1 inhibitor | rCAG bind conf | dCAG dye counter | others
Cc1cccc(CNC(=S)OC2CCC23CCC(c2ccccc2)CC3)c1 (stereo unspecified) | 6 | -5 | 5 | nt | -17 | nt | nt | nt
COc1ccc(C(=O)/C=C/c2cccc(OCc3ccccc3)c2)cc1CSCC(=O)O | 60* | -28 | 11 | 2 | -41 | -32 | 83* | 44*
COc1ccc(NS(=O)(=O)c2c(F)cc(F)c(Cl)c2F)cc1S(=O)(=O)N1CCCCC1 | 40* | 2 | 1 | -7 | 4 | -4 | 36* | 11*
N#Cc1cc(N2CCCCC2)c([N+](=O)[O-])cc1C#N | -2 | -2 | -1 | 3 | 5 | 1 | nt | nt
CCC(C)c1ccc(OCC(=O)Nc2cccc(C(=O)Nc3ccc(C(=O)O)cc3)c2)cc1 (stereo unspecified) | 75* | -66 | -7 | -2 | -59 | -24 | 75* | 39*
CCOc1ccc(S(=O)(=O)Nc2ccccc2C(=O)N/N=C/c2c(OC)ccc3ccccc23)cc1 | 62* | -70 | -2 | 11 | -50 | -56 | 42* | 19*
COc1ccc(Cn2ccc3ccc(-c4ccc5ccn(C(=O)c6cccc(OC)c6)c5c4)cc32)cc1 | 6 | -8 | -4 | nt | -10 | nt | nt | nt
O=C(O)c1cccc2c(-c3ccccc3)c(-c3ccccc3)[nH]c12 | 77* | -1 | 1 | 3 | 16 | -19 | 66* | 23*
C[C@@H]1ON(C)[C@H]2C[C@H]3c4[nH]c5c(-c6ccc7c(c6)OCO7)cccc5c4CCN3C[C@@H]12 | 0 | 2 | 0 | nt | 5 | nt | nt | nt
CC(C)CCOc1ccc(C(CC(N)=O)C(=O)O)cc1 (stereo unspecified) | 3 | -7 | 1 | 6 | 3 | 2 | nt | nt
c1ccc(CCSc2nnc(-c3cccnc3)n2Cc2ccccc2)cc1 | 0 | -1 | -2 | nt | 3 | nt | nt | nt
CCn1c2ccccc2c2cc(NC(=O)COC(=O)c3cc(S(N)(=O)=O)c(Cl)cc3Cl)ccc21 | 36* | -3 | -1 | 9 | -9 | 4 | 32 | 17*
CC1(C(=O)NS(=O)(=O)c2ccc(C#N)cc2)CCN1C(=O)c1ccccc1CCc1ccccc1 (stereo unspecified) | 48* | -2 | -3 | -7 | 2 | nt | 45* | 11*
Cc1ccc(OCCSc2nc3ccccc3n2CC(=O)O)c(C(C)C)c1 | 38* | -1 | 0 | 9 | 2 | -12 | 41* | 9.8*
CCc1nnc(NS(=O)(=O)c2ccc(NC(=O)c3ccc([N+](=O)[O-])s3)cc2)s1 | 61* | -2 | -1 | 6 | 24 | -4 | 48* | 15*

Screening data as filed in PubChem BioAssay.
